# Screening results from PubChem.
# Only a selection was taken, and hits are over-represented in it overall.
# INS promoter act: TRM-6 insulin promoter activation; TRM-6 cells (human fetal islet line), insulin promoter eGFP reporter, imaging; plate-scaled: unstimulated 0, stimulated control 100; activation, % at 2 µM; actives 0.81% (n = 130,000);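 active means activation at 2 µM above a set limit, confirmed on inspection of the cell images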;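 further: share of cells whose green reporter signal exceeds an intensity cutoff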
#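 Assay system: TRM-6 insulin promoter–eGFP reporter cells / Input: 1,000 cells per well / Medium: Low-glucose (5.5 mM) medium with tamoxifen / Also added: tamoxifen inducer, 0.75 µM, in seeding medium / Timing: overnight tamoxifen, then two-day compound incubation at 37 °C / Signal: automated fluorescence imaging of paraformaldehyde-fixed, Hoechst-counterstained cells, green channel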
# * marks the source's active call; other numbers are inactive results.
SMILES,INS promoter act
CCOc1cc(S(=O)(=O)Nc2ccc(Cl)cn2)ccc1Cl,-2
CC(NS(=O)(=O)c1ccc(CCC(=O)NCc2cccnc2)cc1)c1ccccc1 (stereo unspecified),133
Cc1cc(OCC(=O)N2CCOCC2)cc2oc(=O)c3ccccc3c12,424*
COc1ccc(/C=C2\SC(=NCc3ccccc3)N(Cc3ccccc3)C2=O)cc1OC,9
O=C1C2C(C(=O)N1/N=C/c1cccc([N+](=O)[O-])c1)C1C=CC2C12CC2 (stereo unspecified),7
O=C(CCc1nc2ccccc2c(=O)[nH]1)OCC(=O)c1ccc(C2CCCCC2)cc1,0
CC(NC(=O)C12CC3(C)CC(C)(CC(C)(C3)C1)C2)C(=O)O (stereo unspecified),-71
O=C(CSc1ncn[nH]1)NCCC(c1ccccc1)c1ccccc1,85*
Cc1ccc(C(=O)N2CCN(C(=O)c3ccco3)CC2)cc1NC(=O)c1ccco1,5
O=C(CCc1nnc(Cc2c[nH]c3ccccc23)o1)NC(C1CC1)C1CC1,9
Cc1ccnc(NC(=O)CS(=O)(=O)Cc2ccccc2)c1,550*
N#CC1=C(N)C(C#N)(C#N)C(c2cccnc2)C2COCC=C12 (stereo unspecified),0
CCCNc1nc(N)nc(-c2cc(Cl)ccc2OC)n1,0
C=CCc1cc(OC)ccc1OCCOCCN1CCc2ccccc2C1,144
CCCCC(=O)NCc1ccc(Cl)cc1,9
CCCN1CCC(N(C)CCc2ccc(OC)c(OC)c2)CC1,127*
COc1ccccc1N1CCN(S(=O)(=O)c2cccs2)CC1,3
CCc1ccc(S(=O)(=O)/N=C2\C=CC(=O)c3ccccc32)cc1,327*
COc1ccc(CCNC(=O)C(=O)N2CCCCC2)cc1OC,219
COc1ccc(/C=N/n2c(N)nc3ccccc32)cc1OC,-75
CCOC(=O)c1c(NC(=O)Cc2cccs2)sc(C(=O)NC2CCCCC2)c1C,153*
CC(C)C[C@@H]1NC(=O)[C@H](Cc2ccc(O)cc2)NC(=O)c2cc([N+](=O)[O-])cc(I)c2NCCC[C@@H](C(N)=O)NC1=O,5
O=C(CCCn1c(=O)[nH]c2cc(Cl)ccc2c1=O)NCCCN1CCN(c2ccc(F)cc2)CC1,267*
CCS(=O)(=O)N1Cc2ccccc2CC1C(=O)Nc1nnc(SCc2ccc(F)cc2)s1 (stereo unspecified),0
CCOC(=O)c1cc(C(C)(C)C)oc1CNC(=O)c1c(C)oc2c1CCCC2,493*
SMILES,INS promoter act
COc1ccc(N(Cc2cc3cc(OC)ccc3[nH]c2=O)C(=O)c2cccnc2)cc1,0
O=C(c1ccccc1)c1c2c(cc3sc4ccccc4[n+]13)-c1cccc3cccc-2c13,233*
O=C(/C=C/c1c(Cl)cccc1Cl)NCCc1ccccc1,9
Cc1ccc(N/C(C(Cl)=C(Cl)Cl)=C(/Cl)[N+](=O)[O-])c(C)c1,-8
Cc1cnc(C)c(N(C)NC(=S)Nc2ccccc2)n1,485*
COc1ccc(S(=O)(=O)N2CCC(C(=O)N3CCCCC3)CC2)cc1Cl,157
COCCn1c(=S)[nH]c2ccccc21,-7
Cc1c(NS(=O)(=O)c2ccc(Br)s2)c(=O)n(-c2ccccc2)n1C,5
CCc1nnc(NC(=O)C2CCCCN2S(=O)(=O)c2ccccc2)s1 (stereo unspecified),6
CCC(C(=O)NCc1cccnc1)c1ccccc1 (stereo unspecified),440*
CCOC(=O)c1cc(C(C)(C)C)oc1CN,-7
O=S(=O)(NCc1ccco1)c1cccc(S(=O)(=O)N2CCOCC2)c1,0
Cc1ccc(S(=O)(=O)N2CCN(C(=O)c3ccc([N+](=O)[O-])cc3)C2)cc1,129
CC(C)CNC(=O)CO/N=C/c1ccccc1Cl,108
C=CCNc1nc(NCCN2CCOCC2)nc(N2CCOCC2)n1,493*
O=S(NC1CCCCC1)C12CC3CC(CC(C3)C1)C2 (stereo unspecified),0
Cc1cc(C)n(CC(=O)n2c3ccccc3c3ccccc32)n1,-4
CCOc1ccc(-c2cc(C(=O)OC)[nH]n2)cc1,0
CC(Nc1[nH]c(=O)n(C)c(=O)c1N=O)c1ccccc1 (stereo unspecified),0
Cc1csc(NS(=O)(=O)c2cccc([N+](=O)[O-])c2)n1,-7
O=c1[nH]c(/C(Cl)=C/c2cc(Cl)ccc2O)nc2cc(Cl)ccc12,-5
CNC(=O)COC(=O)c1cc(-c2ccccc2)nn1-c1ccccc1,0
CCc1nnc(NS(=O)(=O)c2ccc(N3C(=O)c4ccc(C(=O)O)cc4C3=O)cc2)s1,-5
Cc1cccc(OCC(=O)Nc2ccc(N3CCN(C(=O)c4ccccc4)CC3)cc2)c1,3
NNC(=O)CCc1ccc(S(=O)(=O)N2CCOCC2)cc1,-81
SMILES,INS promoter act
CCCCCCNC(=O)CC(NS(=O)(=O)c1ccc(OC)cc1)C(C)C (stereo unspecified),0
O=C(Cn1c(C(F)(F)F)nc2ccccc21)c1ccc(F)cc1,84*
Cc1ccc(S(=O)(=O)/C(C#N)=C/c2c(N3CCC(C(N)=O)CC3)nc3ccccn3c2=O)cc1,4
COc1ccccc1Oc1nc([N+](=O)[O-])nn1CC(N)=O,-3
C[C@H](NC(=O)c1ccco1)C(=O)Nc1ccc(S(=O)(=O)N2CCCC2)cc1,-4
CCN(CC(=O)Nc1ccc(NC(C)=O)cc1)c1ccc(C(F)(F)F)cn1,-7
Cc1cc(C)c2nc(/N=C(\N)NC(=O)Nc3ccccc3)nc(C)c2c1,5
CCCCCCCCC(=O)NNC(=O)c1c(O)c2ccccc2n(CCC)c1=O,0
CC1(C)CC(=O)C(N=Nc2cc3c(cc2[N+](=O)[O-])OCCO3)=C(O)C1,8
COc1ccc(OC)c(-n2c(=S)[nH]c3cc(C(=O)NCCCN4CCCC4=O)ccc3c2=O)c1,-5
NC(=O)C(c1ccccc1)C1CCCC1 (stereo unspecified),106
COc1cccc(C(=O)NN/C(C)=C/C(=O)C(F)(F)C(F)(F)C(F)(F)F)c1,0
CCN1CCCC1CNCc1cccc(OC)c1OCc1ccc(F)cc1 (stereo unspecified),167
COc1cccc(-n2c(SCC(N)=O)nc3c([nH]c4ccccc43)c2=O)c1,252*
Nc1nonc1C(=O)NCCNS(=O)(=O)c1ccc(F)cc1,8
Clc1ccc(CO/N=C2\CCCc3nonc32)c(Cl)c1,-3
Clc1ccccc1Cn1nnc(-c2cccs2)n1,569*
OCCc1ccc(-c2ccc(Cl)cc2)o1,450*
COC(=O)c1c(C)oc2ccc(NS(=O)(=O)c3cc(OC)ccc3OC)cc12,-81
COc1cccc2cc(C(C)N(CCCN3CCOCC3)C(=S)Nc3ccc(C)cc3)oc12 (stereo unspecified),-6
CCn1c(=O)cc(SCC(=O)Nc2cccc(C)n2)c2ccccc21,-6
COc1cc(/C(C#N)=C/c2ccccc2)c([N+](=O)[O-])cc1OC,-43
CCOC(=O)c1nc(-c2ccc(OC)c(OC)c2)cnc1C#N,8
CCOC(=O)N1CCN(S(=O)(=O)c2ccc(OCC(=O)OC)c(Cl)c2)CC1,-3
COc1ccc(C(=O)NNC(=O)c2cccc(F)c2)cc1,0
COc1cc(C(=O)N[C@H](C(=O)NC(C)C23CC4CC(CC(C4)C2)C3)C(C)C)cc(OC)c1OC (stereo partly specified),-3
O=C(Nc1c2c(nc3ccccc13)CCCC2)c1ccccc1F,-64
